Laboratory results taken from ChEMBL document CHEMBL2021845, “Targeting anthracycline-resistant tumor cells with synthetic aloe-emodin glycosides” (ACS Med Chem Lett, 2011).
pIC50: −log10 of the molar value. Active and inactive are the calls of the source. The calls are words filed in the database; no cut-off is given here.

Legend:
Nucleic Acid [1] = assay: Binding affinity to Escherichia coli pBR322 DNA assessed as DNA unwinding at 5 to 10 uM after 15 mins by agarose gel electrophoresis; format: nucleic-acid assay
Nucleic Acid [2] = assay: Binding affinity to Escherichia coli pBR322 DNA assessed as DNA migration at 200 uM after 15 mins by agarose gel electrophoresis; format: nucleic-acid assay
Method in brief: (§1)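 Supercoiled plasmid pBR322 DNA was preincubated with compound at 200 or 20 μM. Samples were run on a 1% agarose gel for 4 h at 70 V and stained with ethidium bromide. Unwinding was judged qualitatively from the shift in migration of supercoiled DNA against a no-drug lane.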

OVCAR-3 [3] = assay: Cytotoxicity against human OVCAR3 cells after 24 hrs by XTT assay; format: functional, cell-based; details: OVCAR-3, 24 h
[4] = Cytotoxicity against human NAR cells after 24 hrs by XTT assay; format: functional, cell-based
SK-OV-3 [5] = assay: Cytotoxicity against human SKOV3 cells assessed as cell viability at 20 uM after 24 hrs by XTT assay; format: functional; details: SK-OV-3, 24 h, read-out: Activity
SK-OV-3 [6] = assay: Cytotoxicity against human SKOV3 cells after 24 hrs by XTT assay; format: functional, cell-based; details: SK-OV-3, 24 h
MOLT-4 = assay: Cytotoxicity against human MOLT4 cells after 24 hrs by XTT assay; format: functional, cell-based; details: MOLT-4, 24 h
MCF7 [7] = assay: Cytotoxicity against human MCF7 cells after 24 hrs by XTT assay; format: functional, cell-based; details: MCF7, 24 h
[8] = Cellular uptake in doxorubicin-resistant human NAR cells at 5 uM after 2 hrs by confocal microscopic analysis; format: ADME, cell-based
Method in brief: (§2)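 P-gp-overexpressing NAR ovarian cancer cells were incubated with 5 μM compound for 2 h, then fixed in paraformaldehyde. Plasma membranes were stained with carbocyanine tracer DiD. Confocal imaging used Ex/Em 488/525 nm for the drug and 640/685 nm for DiD, to localize drug in membrane versus cell interior.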

NAR [9] = assay: Cytotoxicity against human NAR cells assessed as induction of cell death at 10 uM after 24 hrs by trypan blue dye exclusion test; format: functional, cell-based
Method in brief: (§3)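 Cells were incubated with 10 μM compound for 24 h. A trypan blue dye exclusion test in cell suspension then counted total and dye-stained (dead) cells against an untreated control.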

[10] = Cytotoxicity against human lymphocytes assessed as cell viability after 3 hrs by XTT assay relative to untreated control; format: cell-based; details: Lymphocyte
Method in brief: (§4)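 Normal human lymphocytes from two individual donors were exposed to compound for 24 h or for a 3 h incubation. Viability was expressed relative to an untreated-cell control, and IC50 was derived per blood sample.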

[11] = Cytotoxicity against human lymphocytes assessed as cell viability after 24 hrs by XTT assay relative to untreated control; format: cell-based; details: Lymphocyte; method in brief: as §4
OVCAR-3 [12] = assay: Cytotoxicity against human OVCAR3 cells assessed as induction of cell death at 10 uM after 24 hrs by trypan blue dye exclusion test; format: functional, cell-based; method in brief: as §3
[13] = Toxicity in Wistar rat erythrocytes assessed as hemolysis at 50 uM after 1 hr; format: cell-based, Erythrocyte; details: read-out: Activity
OVCAR-3 [14] = assay: Cytotoxicity against human OVCAR3 cells assessed as cell viability at 20 uM after 24 hrs by XTT assay; format: functional; details: OVCAR-3, 24 h, read-out: Activity
[15] = Drug uptake in doxorubicin-resistant human NAR cell plasma membrane at 5 uM after 2 hrs by confocal microscopic analysis; format: ADME, cell-based; method in brief: as §2
NAR [16] = assay: (§5) Cytotoxicity against doxorubicin-resistant human NAR cells assessed as cell viability at 100 uM after 24 hrs by XTT assay; format: functional
Method in brief: (§6)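 NAR ovarian cancer cells with P-glycoprotein efflux pump overexpression; 24 h exposure to compound up to 100 μM; cell viability read-out.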

[17] = Cytotoxicity against human lymphocytes assessed as cell viability at 20 uM after 24 hrs by XTT assay relative to untreated control; format: cell-based, Lymphocyte; details: read-out: Activity
Method in brief: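 Normal human lymphocyte samples from two individuals; 24 h incubation with compound at 20 μM; viability expressed relative to an untreated cell control.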

Nucleic Acid [18] = assay: Binding affinity to Escherichia coli pBR322 DNA assessed as DNA migration at 20 uM after 15 mins by agarose gel electrophoresis; format: nucleic-acid assay; method in brief: as §1
MCF7 [19] = assay: Cytotoxicity against doxorubicin-resistant human MCF7 cells assessed as cell viability at 20 uM after 24 hrs by XTT assay; format: functional; details: MCF7, 24 h, read-out: Activity
[20] = as §5; format: functional; details: read-out: Activity; method in brief: as §6

Compound | Activity (Nucleic Acid [1]) | Activity (Nucleic Acid [2]) | pIC50 (OVCAR-3 [3]) | pIC50 [4] | viability at 20 µM (SK-OV-3 [5]) | pIC50 (SK-OV-3 [6]) | pIC50 (MOLT-4) | pIC50 (MCF7 [7]) | Activity (NAR [9]) | Activity (OVCAR-3 [12]) | hemolysis at 1 h, 50 µM [13] | viability at 20 µM (OVCAR-3 [14]) | viability at 24 h, 20 µM [17] | viability at 20 µM (MCF7 [19]) | also measured
C[C@H]1O[C@@H](OCc2cc(O)c3c(c2)C(=O)c2cccc(O)c2C3=O)C[C@@H](N)[C@@H]1O | inactive | inactive | 5.19 | < 4.00 | 92% | < 4.70 | 5.12 | 4.92 |  |  |  |  |  |  | 
C[C@@H]1O[C@@H](OCc2cc(O)c3c(c2)C(=O)c2cccc(O)c2C3=O)C[C@@H](N)[C@H]1O | inactive | inactive | 4.80 | 4.74 |  | 4.87 | 5.27 | 4.90 |  |  |  |  |  |  | 
C[C@@H]1O[C@@H](OCc2cc(O)c3c(c2)C(=O)c2cccc(O)c2C3=O)C[C@H](N)[C@H]1O | inactive | inactive | 5.28 | 5.07 |  | 5.16 | 5.24 | 5.15 | Active | Active | 3% |  |  |  | Drug uptake [8]: Active; pIC50 [10]: 5.52; pIC50 [11]: 5.52
COc1cccc2c1C(=O)c1c(O)c3c(c(O)c1C2=O)C[C@@](O)(C(=O)CO)C[C@@H]3O[C@H]1C[C@H](N)[C@H](O)[C@H](C)O1 [DOXORUBICIN] |  | Active | < 4.70 | < 4.00 | 63% | < 4.70 | 6.70 | < 4.70 | inactive | inactive | 2% | 61% | 100% | 83% | Drug uptake [15]: Active; Activity (NAR [16]): inactive; Activity (Nucleic Acid [18]): Active
C[C@H]1O[C@@H](OCc2cc(O)c3c(c2)C(=O)c2cccc(O)c2C3=O)C[C@H](N)[C@@H]1O | inactive | inactive | < 4.70 | 4.55 | 84% | < 4.70 | 4.89 | < 4.70 |  |  |  | 60% |  | 83% | 
O=C1c2cccc(O)c2C(=O)c2c(O)cc(CO)cc21 [ALOE-EMODIN] |  | inactive | < 4.70 | < 4.00 | 98% | < 4.70 | < 4.70 | < 4.70 |  |  | 0% |  | 77% | 77% | viability at 100 µM [20]: 78%
